Screens as filed in PubChem.
Myeloid diff 2 – promotes myeloid progenitor differentiation | calls only at 10 µM | AID 624256 | ER-HoxA9 myeloid progenitors, lysozyme-GFP differentiation, flow cytometry | 360,000 compounds, 1% hits;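 active = normalized GFP-positive differentiation at or above the plate's own cutoff, the solvent-only control mean plus 3 SD; inconclusive = no clear call, values can overlap the other calls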;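 note: cells exposed to compound for four days before flow analysis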
SENP1 inh – blocks the human SENP1 SUMO protease catalytic domain | Q9P0U3 | recombinant SENP1 catalytic domain, CyPet-SUMO1-YPet FRET cleavage | inhibition, % at 10 µM | 360,000 compounds, 0.21% hits | AID 624204;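 active = inhibition at least 30% at 10 µM, raw YFP signal under a set limit, fluorescence ratio 0.5 to 1.5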
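Material: hSENP1 catalytic domain, recombinant; medium: Tris pH 8 with BME, BSA, NP40 and catalase; compound: single concentration of 10 µM compound, 0.5% DMSO final; technique: FRET read of cyan and yellow fluorescence; timing: 50 min enzyme reaction, room temperature, light-protected; reagent: SFCypet-SUMO1-SFYpet substrate at 25 nM; control set: no-enzyme low, enzyme-DMSO high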
DSG3 Ab inh – inhibitors of pemphigus antibody binding to human desmoglein-3; P32926; DSG3-coupled beads, scFv-anti-DSG3-GFP binding, flow cytometry; stronger effect = lower value; binding (percent of control), % at 10 µM; AID 588358; 310,000 compounds, 0.48% hits;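 active = binding more than 3 SD below its plate's average and above zero; inconclusive = below that plate limit but binding exactly zero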
Exocytosis inh – blocks lytic granule exocytosis | inhibition, % at 10 µM | 360,000 compounds, 0.66% hits | TALL-104 LAMP-1 surface exposure, flow cytometry; cells stimulated with thapsigargin and PMA;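 active = inhibition above about 55%, limit read from the data; inconclusive = no clear call, values can overlap the other calls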
H9c2 protect – myocardial damage modulation in H9c2 cells. protection from H2O2 cell death, % at 20 µM. 360,000 compounds, 0.63% hits. H9c2 cardiomyocytes, H2O2 injury protection, ATPLite, 2 h. AID 588492;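 active = compounds giving at least 50% protection of heart cells from peroxide-induced death in the single-dose screen, raw or plate-pattern-corrected value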
HNF4A DNA FP – change in binding of human HNF4 alpha to DNA; P41235; HNF4a-FITC DNA binding, fluorescence polarization, 1 h; activity change, % at 10 µM; 360,000 compounds, 0.3% hits; AID 1224865; in the data active = activity change above about 30%, passing the limit was not always enough
Target sequence (P41235 whole entry, looked up): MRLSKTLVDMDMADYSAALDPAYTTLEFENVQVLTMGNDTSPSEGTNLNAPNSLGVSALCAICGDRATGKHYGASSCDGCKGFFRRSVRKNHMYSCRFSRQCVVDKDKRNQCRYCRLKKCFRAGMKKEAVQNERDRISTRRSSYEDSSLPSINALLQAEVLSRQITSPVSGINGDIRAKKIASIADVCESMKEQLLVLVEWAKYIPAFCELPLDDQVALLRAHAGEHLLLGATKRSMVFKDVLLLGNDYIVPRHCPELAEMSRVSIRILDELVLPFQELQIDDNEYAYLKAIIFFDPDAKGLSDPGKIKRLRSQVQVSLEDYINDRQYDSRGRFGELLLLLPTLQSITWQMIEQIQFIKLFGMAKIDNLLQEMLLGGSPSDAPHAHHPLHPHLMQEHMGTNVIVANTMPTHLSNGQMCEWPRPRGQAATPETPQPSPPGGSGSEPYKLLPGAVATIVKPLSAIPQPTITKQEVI
Myeloid diff CP1 – compounds promoting myeloid differentiation; AID 651706; ER-HoxA9 myeloid progenitors, GFP/Mac1 double-positive flow; 2,300 compounds, 2% hits; shares compounds with Myeloid diff 2; calls only;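 active = share of green or green-and-red cells above 9 and 9% in run 1 or 4 and 3% in run 2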
GFP autofluor – flagged as fluorescent in myeloid differentiation counter-screen; shares compounds with Myeloid diff 2; ER-HoxA9 myeloid progenitors, no estrogen, GFP autofluorescence flow cytometry; vehicle wells 0%, positive control 100%; fluorescence response, % (test concentration not listed); 2,300 compounds, 7.4% hits; AID 651707;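 active = over 5% cells positive for green fluorescent reporter, or over 2% positive for both it and APC stain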
Hits are given with their value; n = inactive; u = inconclusive; x = no result given; + = active, no number. Hits are enriched below; roughly 3% of the tested compounds scored in any of these assays.

SMILES | Myeloid diff 2 | SENP1 inh | DSG3 Ab inh | Exocytosis inh | H9c2 protect | HNF4A DNA FP | Myeloid diff CP1 | GFP autofluor
Cc1cccc(Nc2ncccc2C(=O)NCc2cccs2)c1C | n | n | x | n | n | n | n | n
O=[N+]([O-])c1cc(S(=O)(=O)N2CCCC2)ccc1NN=C1CCCCC1 | n | n | n | n | n | n | x | x
OCC[C@@H]1C[C@@H](O)[C@H](O)[C@]2(OCCc3ccccc32)O1 | n | n | n | n | n | n | x | x
COc1cccc(C2CC(c3ccccc3)=NN2S(=O)(=O)c2ccc(C)cc2)c1OC (centres undefined) | + | n | n | n | n | n | n | 93
CCc1nc2c(OCc3ccc(OC(F)F)cc3)cccn2c1N(C)C(=O)c1ccco1 | n | n | x | n | n | n | x | x
CCOc1ccccc1CSc1nc2ccccc2[nH]1 | n | n | n | n | n | n | n | n
CCOc1ccc2nc(SCC(=O)NNC(=O)c3ccco3)c(C)cc2c1 | n | n | n | n | n | n | x | x
Nc1ccccc1C(=O)NNC1=C(C(=O)C(F)(F)F)CCC1 | + | n | n | n | n | n | n | n
O=C(Nc1nccs1)c1ccc(-c2ccc([N+](=O)[O-])cc2)o1 | + | n | n | n | n | n | n | n
CC(C)(C)OC(=O)C[C@@H]1C/C=C\C[C@H](CC(=O)N(CCO)Cc2ccccc2)C(=O)N2CCC[C@H]2COC1=O | n | n | n | n | n | n | x | x
COc1ccc(OCC(=O)OCCN2C(=O)c3ccccc3C2=O)cc1 | + | n | n | n | n | n | n | n
Cc1cn([C@H]2C[C@H](O)[C@@H](COS(=O)(=O)O)O2)c(=O)[nH]c1=O | n | n | n | n | n | n | x | x
OC1NC(=S)N(c2ccccc2)C1O (centres undefined) | n | n | n | n | n | n | x | x
COc1ccccc1CNC(=O)C1CCCN(S(=O)(=O)c2ccc3c(c2)C(C)(C)C(=O)N3C)C1 (centres undefined) | n | n | n | n | n | n | n | n
CCCn1c(-c2ccc[nH]c2=O)nc2cc(C)c(C)cc21 | n | n | n | n | n | n | x | x
CCc1nc(SCC(=O)Nc2cc(OC)ccc2OC)c2c(C)c(C)sc2n1 | n | n | x | n | n | n | x | x
CCCCC(O)(CCCC)C(=O)NN(C(=O)OC)c1ccc(C)cc1 | n | n | n | n | n | n | x | x
O=[N+]([O-])c1ccc(CN2CCN(Cc3c[nH]c4ccccc34)CC2)cc1 | n | n | n | n | n | n | x | x
Cc1ccc(S(=O)(=O)N2CCOCC2)cc1NC(=O)COC(=O)/C=C/c1ccc(F)cc1 | n | n | x | n | n | n | n | n
O=C(NNC1=C(C(=O)C(F)(F)F)CCC1)c1ccccc1O | n | n | n | n | n | n | x | x
CCOc1ccc(/C=C2\SC(=S)NC2=O)cc1OC | n | n | n | n | n | n | x | x
Cc1cccc(NC(=O)C2Cc3ccccc3O/C2=N\O)c1 (centres undefined) | n | n | n | n | n | n | x | x
Cn1c(C(=O)NCC2CCCO2)cc2c(=O)[nH]c3ccccc3c21 (centres undefined) | n | n | n | n | n | n | n | n
COc1ccc(-n2c(Cc3cccn3C)nnc2SCC(=O)Nc2ccccc2F)cc1 | n | n | n | n | n | n | x | x
COc1ccc2c(c1)C(CC(C)=O)N(c1ccc(-c3cccs3)cc1)C(c1ccsc1)=C2 (centres undefined) | + | n | x | n | x | n | n | n
SMILES | Myeloid diff 2 | SENP1 inh | DSG3 Ab inh | Exocytosis inh | H9c2 protect | HNF4A DNA FP | Myeloid diff CP1 | GFP autofluor
Cc1ccc(NC(=O)CN(C)C(=O)c2cc(-c3ccco3)nc3ccccc23)cc1 | n | n | n | n | n | n | n | n
CC1CCCCN1C(=O)c1ccc(C(=O)N2CCCCC2C)cc1 (centres undefined) | n | n | n | n | n | n | n | n
CCCCCCCCN1C(=O)[C@H](CC(=O)N2CCCCC2)C[C@@]2(C(=O)OC)CC(C)(C)CC=C12 | n | n | x | n | x | n | x | x
Cc1cccc(/C=N/NC(=O)c2ccc(NC(=O)c3ccc(Cl)cc3)cc2)n1 | + | n | n | n | n | n | n | n
O=C(N/N=C/c1ccc(Cl)cc1Cl)c1n[nH]c2c1CCCC2 | n | n | n | n | n | n | x | x
COCCN1Cc2cccc(C(=O)Nc3ccc(C)cc3)c2C1=O | n | n | n | n | n | n | x | x
O=C(NC1(C(F)(F)F)NC(=O)N(Cc2ccco2)C1=O)c1cccnc1 (centres undefined) | + | n | n | n | n | n | n | n
O=C1CSC(=Nc2ccc(F)cc2)N1 | + | n | n | n | n | n | n | n
Cc1ccc(C(C(=O)NC2CCCCC2)N(Cc2cccnc2)C(=O)C2COc3ccccc3O2)o1 (centres undefined) | + | n | n | n | n | n | n | n
CC(=O)Nc1cccc(-c2ccnc3c2CC(C)(C(=O)NCc2ccc(N(C)C)cc2)O3)c1 (centres undefined) | + | n | x | n | n | n | n | n
O=C(CC1C(=O)NCCN1Cc1cccc(Oc2ccccc2)c1)NCCc1ccccn1 (centres undefined) | + | n | n | n | n | n | n | n
CC(=O)Nc1ccc(CNc2nc(NCC3CC3)nc3ccsc23)cc1 | n | n | x | n | n | n | x | x
COc1ccc(CCC(=O)Nc2ccc(S(=O)(=O)NC3=NCCCCC3)cc2)cc1 | n | n | n | n | n | n | x | x
COc1ccc(CCn2c(=S)[nH]c3cc(C(=O)NCc4ccco4)ccc3c2=O)cc1OC | n | n | n | n | n | n | n | n
Cc1cccc(N=Cc2ccccc2O)c1C | n | n | n | n | n | n | x | x
COC(=O)c1cc(S(=O)(=O)N2CCOCC2)ccc1Sc1ccccc1N | n | n | n | n | n | n | n | n
O=C(Nc1ccc(F)cc1)c1cccc(N2C(=O)C3C4C=CC(C4)C3C2=O)c1 (centres undefined) | + | n | n | n | n | n | n | n
Cc1cccc2cc(COC(=O)C3CCCO3)c(=O)[nH]c12 (centres undefined) | x | n | n | n | n | n | x | x
O=C(Nc1ccc(S(=O)(=O)N2CCOCC2)cc1)c1ccccc1 | n | n | n | n | n | n | x | x
Cc1ccc(S(=O)(=O)c2c(N)n(CCCN(C)C)c3nc4ccccc4nc23)cc1 | n | n | n | n | n | n | x | x
CC1=Nc2ccc3ccccc3c2C1(C)C | + | n | n | n | n | n | n | n
Cc1ccc2[nH]c(=O)c(CN(CC3CCCO3)S(=O)(=O)c3c(C)ccc4nsnc34)cc2c1 (centres undefined) | n | n | x | n | n | n | x | x
CCc1ccc2[nH]c(=O)c(CN(Cc3ccco3)S(=O)(=O)c3ccc4c(c3)OCCO4)cc2c1 | n | n | n | n | n | n | x | x
CCOC(=O)/C(=N\Nc1ccc(C(C)=O)cc1)c1csc(Nc2ccccc2)n1 | + | n | n | n | n | n | n | n
CCCCNC(=O)c1onc(CSc2ccc(F)cc2)c1C(=O)O | + | n | n | n | n | n | n | n
